# From article PMC9536290 (Clinical Infectious Diseases: An Official Publication of …, 2022)
# How the values were obtained:
# [1] = Phase IIa monotherapy study: safety and tolerability; format: in vivo, HIV-1–positive, treatment-naive adults; details: for Drug-related AEs: Abdominal pain / Drug-related AEs: Any event / Drug-related AEs: Chromaturia / Drug-related AEs: Diarrhea / Drug-related AEs: Epistaxis / Drug-related AEs: Fatigue / Drug-related AEs: Headache / Drug-related AEs: Maculopapular rash / Drug-related AEs: Nausea / Drug-related AEs: Pruritus / Drug-related AEs: Vomiting / Total AEs: Abdominal pain / Total AEs: Any event / Total AEs: Diarrhea / Total AEs: Headache / Total AEs: Lymphadenopathy / Total AEs: Nasopharyngitis / Total AEs: Oropharyngeal pain / Total AEs: Vomiting / Serious AEs: Anal abscess / Serious AEs: Congestive cardiomyopathy: n = 6; for Serious AEs: Anal abscess / Serious AEs: Congestive cardiomyopathy: considered not related to the study drug
# Procedure, shortened: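 Adults were ART-naive, aged 18–65 years, with HIV-1 RNA ≥5000 copies/mL and CD4+ ≥350 cells/mm3. They received placebo or oral once-daily doses after a moderate-fat meal: 10 or 200 mg for 10 days (part 1), or 40–140 mg for 7 days (part 2). Safety was monitored through adverse events, clinical laboratory tests, electrocardiograms and vital signs.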
# [2] = system: HIV-1 with A364V mutation; assay: Phenotypic resistance of participant virus with A364V; format: cell-based; details: virus of 1 participant (200 mg) with full conversion to A364V
# [3] = 10 mg once daily, part 1 (10 days)
# [4] = 40 mg once daily, part 2 (7 days)
# [5] = 80 mg once daily, part 2 (7 days)
# [6] = 140 mg once daily, part 2 (7 days)
# [7] = 200 mg once daily, part 1 (10 days)
# [8] = all doses combined, % of 34 participants
smiles,measurement,setting,value
C=C(C)[C@@H]1CC[C@]2(NCCN3CCS(=O)(=O)CC3)CC[C@]3(C)[C@H](CC[C@@H]4[C@@]5(C)CC=C(C6=CC[C@@](CF)(C(=O)O)CC6)C(C)(C)[C@@H]5CC[C@]43C)[C@@H]12 [GSK’254],Drug-related AEs: Abdominal pain,[1]; [3],0 n (%)
same,Drug-related AEs: Any event,[1]; [3],2 (33) n (%)
same,Drug-related AEs: Chromaturia,[1]; [3],1 (17) n (%)
same,Drug-related AEs: Diarrhea,[1]; [3],1 (17) n (%)
same,Drug-related AEs: Epistaxis,[1]; [3],0 n (%)
same,Drug-related AEs: Fatigue,[1]; [3],0 n (%)
same,Drug-related AEs: Headache,[1]; [3],0 n (%)
same,Drug-related AEs: Maculopapular rash,[1]; [3],0 n (%)
same,Drug-related AEs: Nausea,[1]; [3],1 (17) n (%)
same,Drug-related AEs: Pruritus,[1]; [3],0 n (%)
same,Drug-related AEs: Vomiting,[1]; [3],1 (17) n (%)
same,Total AEs: Abdominal pain,[1]; [3],0 n (%)
same,Total AEs: Any event,[1]; [3],3 (50) n (%)
same,Total AEs: Diarrhea,[1]; [3],1 (17) n (%)
same,Total AEs: Headache,[1]; [3],0 n (%)
same,Total AEs: Lymphadenopathy,[1]; [3],1 (17) n (%)
same,Total AEs: Nasopharyngitis,[1]; [3],0 n (%)
same,Total AEs: Oropharyngeal pain,[1]; [3],0 n (%)
same,Total AEs: Vomiting,[1]; [3],1 (17) n (%)
same,Drug-related AEs: Abdominal pain,[1]; [4],0 n (%)
same,Drug-related AEs: Any event,[1]; [4],2 (33) n (%)
same,Drug-related AEs: Chromaturia,[1]; [4],0 n (%)
same,Drug-related AEs: Diarrhea,[1]; [4],1 (17) n (%)
same,Drug-related AEs: Epistaxis,[1]; [4],1 (17) n (%)
same,Drug-related AEs: Fatigue,[1]; [4],1 (17) n (%)
same,Drug-related AEs: Headache,[1]; [4],0 n (%)
same,Drug-related AEs: Maculopapular rash,[1]; [4],0 n (%)
same,Drug-related AEs: Nausea,[1]; [4],0 n (%)
same,Drug-related AEs: Pruritus,[1]; [4],0 n (%)
same,Drug-related AEs: Vomiting,[1]; [4],0 n (%)
same,Total AEs: Abdominal pain,[1]; [4],0 n (%)
same,Total AEs: Any event,[1]; [4],5 (83) n (%)
same,Total AEs: Diarrhea,[1]; [4],1 (17) n (%)
same,Total AEs: Headache,[1]; [4],1 (17) n (%)
same,Total AEs: Lymphadenopathy,[1]; [4],0 n (%)
same,Total AEs: Nasopharyngitis,[1]; [4],0 n (%)
same,Total AEs: Oropharyngeal pain,[1]; [4],0 n (%)
same,Total AEs: Vomiting,[1]; [4],0 n (%)
same,Drug-related AEs: Abdominal pain,[1]; [5],2 (33) n (%)
same,Drug-related AEs: Any event,[1]; [5],2 (33) n (%)
same,Drug-related AEs: Chromaturia,[1]; [5],0 n (%)
same,Drug-related AEs: Diarrhea,[1]; [5],0 n (%)
same,Drug-related AEs: Epistaxis,[1]; [5],0 n (%)
same,Drug-related AEs: Fatigue,[1]; [5],0 n (%)
same,Drug-related AEs: Headache,[1]; [5],0 n (%)
same,Drug-related AEs: Maculopapular rash,[1]; [5],0 n (%)
same,Drug-related AEs: Nausea,[1]; [5],0 n (%)
same,Drug-related AEs: Pruritus,[1]; [5],0 n (%)
same,Drug-related AEs: Vomiting,[1]; [5],0 n (%)
same,Total AEs: Abdominal pain,[1]; [5],2 (33) n (%)
same,Total AEs: Any event,[1]; [5],4 (67) n (%)
same,Total AEs: Diarrhea,[1]; [5],0 n (%)
same,Total AEs: Headache,[1]; [5],0 n (%)
same,Total AEs: Lymphadenopathy,[1]; [5],0 n (%)
same,Total AEs: Nasopharyngitis,[1]; [5],0 n (%)
same,Total AEs: Oropharyngeal pain,[1]; [5],0 n (%)
same,Total AEs: Vomiting,[1]; [5],0 n (%)
same,Drug-related AEs: Abdominal pain,[1]; [6],0 n (%)
same,Drug-related AEs: Any event,[1]; [6],1 (17) n (%)
same,Drug-related AEs: Chromaturia,[1]; [6],0 n (%)
same,Drug-related AEs: Diarrhea,[1]; [6],0 n (%)
same,Drug-related AEs: Epistaxis,[1]; [6],0 n (%)
same,Drug-related AEs: Fatigue,[1]; [6],0 n (%)
same,Drug-related AEs: Headache,[1]; [6],0 n (%)
same,Drug-related AEs: Maculopapular rash,[1]; [6],1 (17) n (%)
same,Drug-related AEs: Nausea,[1]; [6],0 n (%)
same,Drug-related AEs: Pruritus,[1]; [6],1 (17) n (%)
same,Drug-related AEs: Vomiting,[1]; [6],0 n (%)
same,Total AEs: Abdominal pain,[1]; [6],0 n (%)
same,Total AEs: Any event,[1]; [6],5 (83) n (%)
same,Total AEs: Diarrhea,[1]; [6],0 n (%)
same,Total AEs: Headache,[1]; [6],1 (17) n (%)
same,Total AEs: Lymphadenopathy,[1]; [6],0 n (%)
same,Total AEs: Nasopharyngitis,[1]; [6],0 n (%)
same,Total AEs: Oropharyngeal pain,[1]; [6],1 (17) n (%)
same,Total AEs: Vomiting,[1]; [6],0 n (%)
same,Serious AEs: Anal abscess,[1]; [6],1 (17) n (%)
same,Serious AEs: Congestive cardiomyopathy,[1]; [6],0 n (%)
same,Drug-related AEs: Abdominal pain,[1]; [7],0 n (%)
same,Drug-related AEs: Any event,[1]; [7],2 (33) n (%)
same,Drug-related AEs: Chromaturia,[1]; [7],0 n (%)
same,Drug-related AEs: Diarrhea,[1]; [7],1 (17) n (%)
same,Drug-related AEs: Epistaxis,[1]; [7],0 n (%)
same,Drug-related AEs: Fatigue,[1]; [7],0 n (%)
same,Drug-related AEs: Headache,[1]; [7],1 (17) n (%)
same,Drug-related AEs: Maculopapular rash,[1]; [7],0 n (%)
same,Drug-related AEs: Nausea,[1]; [7],0 n (%)
same,Drug-related AEs: Pruritus,[1]; [7],0 n (%)
same,Drug-related AEs: Vomiting,[1]; [7],1 (17) n (%)
same,Total AEs: Abdominal pain,[1]; [7],0 n (%)
same,Total AEs: Any event,[1]; [7],5 (83) n (%)
same,Total AEs: Diarrhea,[1]; [7],1 (17) n (%)
same,Total AEs: Headache,[1]; [7],2 (33) n (%)
same,Total AEs: Lymphadenopathy,[1]; [7],1 (17) n (%)
same,Total AEs: Nasopharyngitis,[1]; [7],2 (33) n (%)
same,Total AEs: Oropharyngeal pain,[1]; [7],2 (33) n (%)
same,Total AEs: Vomiting,[1]; [7],1 (17) n (%)
same,Serious AEs: Anal abscess,[1]; [7],0 n (%)
same,Serious AEs: Congestive cardiomyopathy,[1]; [7],0 n (%)
same,"Trends in laboratory values, electrocardiograms, or vital signs",[1]; across treatment groups in parts 1 or 2,No clinically significant trends
same,AEs leading to treatment discontinuation,[1]; all doses,No AEs led to treatment discontinuation
same,Deaths,[1]; all doses,no deaths were reported
same,Number of drug-related AEs overall,[1]; all doses combined,Fourteen
same,Participants reporting abdominal pain overall,[1]; all doses combined,2 n
same,Participants reporting diarrhea overall,[1]; all doses combined,3 n
same,Participants reporting headache overall,[1]; all doses combined,4 n
same,Participants reporting oropharyngeal pain overall,[1]; all doses combined,3 n
same,Participants reporting vomiting overall,[1]; all doses combined,2 n
same,Participants reporting drug-related AEs overall,[1]; [8],9 (26%) n (%)
same,Participants with gastrointestinal AEs overall,[1]; [8],7 (21%) n (%)
same,Participants reporting AEs overall,"[1]; all doses, % of 34 participants incl. placebo (n = 4), all had received GSK’254",22 (65%) n (%)
same,Intensity of AEs and SAEs,"[1]; all doses, except 1 participant with 2 grade 3 non-drug-related AEs",mild-to-moderate
same,Fold change in half maximal inhibitory concentration (phenotypic resistance),[2],132 fold
